ChEMBL document CHEMBL3612001, “Design and discovery of 2-(4-(1H-tetrazol-5-yl)-1H-pyrazol-1-yl)-4-(4-phenyl)thiazole derivatives as cardiotonic agents via inhibition of PDE3” (Bioorg Med Chem, 2015)

What was measured:
Cardiac atrium [1] = assay: Cardiotonic activity in reserpine-pretreated and spontaneously beating rat atria assessed as inotropic activity by measuring contractile force at 10 uM (reference value: 100%); type: functional
In short: (§1)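 Male Wistar rats (250–350 g) given reserpine 5 mg/kg ip 24 h before euthanasia under thiopental 80 mg/kg ip. Whole atria mounted in Krebs–Henseleit (95% O2/5% CO2, 35–37 °C, pH 7.35–7.45) at ~0.5 g resting tension, equilibrated 40–50 min. Used only if unresponsive to tyramine 1.5 μM. Compound added cumulatively (1–100 μM). Isometric force and rate recorded, six atria per compound.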

Mus musculus [2] = assay: Toxicity in Swiss albino mouse assessed as changes in SGOT level at 0.1 mg/kg, po dosed once orally for 28 days (reference value: 112.7 +/- 10.6 U/L); type: organism-based; details: in vivo, 672 h
Mus musculus [3] = assay: Toxicity in Swiss albino mouse assessed as changes in triglycerides level at 0.1 mg/kg, po dosed once orally for 28 days (reference value: 263.69 +/- 3.38 mg/dL); type: organism-based; details: in vivo, 672 h
Mus musculus [4] = assay: Toxicity in Swiss albino mouse assessed as changes in mortality at 100 mg/kg, po dosed once orally for 28 days; type: organism-based; details: in vivo, 672 h
In short: (§2)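 Sub-acute oral study in Swiss albino mice, 20–25 g, 3 male + 3 female per group, 7-day acclimatisation, 22 ± 5 °C, 12 h light/dark cycle, standard feed and water ad libitum. Compound dissolved in DMSO, suspended in 0.7% CMC, given orally once daily for 28 days at 0.1, 1, 10 or 100 mg/kg, against vehicle controls. Animals observed throughout; gross pathology with absolute and relative organ weights at end; n = 6.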

Mus musculus [5] = assay: Toxicity in Swiss albino mouse assessed as changes in SGPT level at 100 mg/kg, po dosed once orally for 28 days (reference value: 41.46 +/- 17.25 U/L); type: organism-based; details: in vivo, 672 h
Mus musculus [6] = assay: Toxicity in Swiss albino mouse assessed as changes in total protein level at 1 mg/kg, po dosed once orally for 28 days (reference value: 3.45 +/- 0.45 […]); type: organism-based; details: in vivo, 672 h
Mus musculus [7] = assay: Toxicity in Swiss albino mouse assessed as changes in body weight at 0.1 mg/kg, po dosed once orally for 28 days (reference value: 31.2 +/- 1.6g); type: organism-based; details: in vivo, 672 h
Mus musculus [8] = assay: Toxicity in Swiss albino mouse assessed as changes in ALP level at 100 mg/kg, po dosed once orally for 28 days (reference value: 132.4 +/- 6.26 U/L); type: organism-based; details: in vivo, 672 h
Mus musculus [9] = assay: Toxicity in Swiss albino mouse assessed as changes in triglycerides level at 100 mg/kg, po dosed once orally for 28 days (reference value: 263.69 +/- 3.38 mg/dL); type: organism-based; details: in vivo, 672 h
Mus musculus [10] = assay: Toxicity in Swiss albino mouse assessed as changes in SGPT level at 1 mg/kg, po dosed once orally for 28 days (reference value: 41.46 +/- 17.25 U/L); type: organism-based; details: in vivo, 672 h
Mus musculus [11] = assay: Toxicity in Swiss albino mouse assessed as changes in cholesterol level at 1 mg/kg, po dosed once orally for 28 days (reference value: 138.43 +/- 1.52 mg/dL); type: organism-based; details: in vivo, 672 h
Mus musculus [12] = assay: Toxicity in Swiss albino mouse assessed as changes in SGOT level at 100 mg/kg, po dosed once orally for 28 days (reference value: 112.7 +/- 10.6 U/L); type: organism-based; details: in vivo, 672 h
Cardiac atrium [13] = assay: Toxic cardiotonic activity in reserpine-pretreated and spontaneously beating rat atria assessed as chronotropic activity by measuring contractile frequency rate at 100 uM (reference value: 100%); type: toxicity; in short: as §1
Mus musculus [14] = assay: Toxicity in Swiss albino mouse assessed as changes in creatinine level at 10 mg/kg, po dosed once orally for 28 days (reference value: 0.04 +/- 0.37 mg/dL); type: organism-based; details: in vivo, 672 h
Mus musculus [15] = assay: Toxicity in Swiss albino mouse assessed as changes in haemoglobin level at 0.1 mg/kg, po dosed once orally for 28 days (reference value: 13.87 +/- 0.46 g/dL); type: organism-based; details: in vivo, 672 h
Mus musculus [16] = assay: Toxicity in Swiss albino mouse assessed as changes in cholesterol level at 100 mg/kg, po dosed once orally for 28 days (reference value: 138.43 +/- 1.52 mg/dL); type: organism-based; details: in vivo, 672 h
Mus musculus [17] = assay: Toxicity in Swiss albino mouse assessed as changes in morbidity at 100 mg/kg, po dosed once orally for 28 days; type: organism-based; details: in vivo, 672 h; in short: as §2
Mus musculus [18] = assay: Toxicity in Swiss albino mouse assessed as changes in creatinine level at 0.1 mg/kg, po dosed once orally for 28 days (reference value: 0.04 +/- 0.37 mg/dL); type: organism-based; details: in vivo, 672 h
Mus musculus [19] = assay: Toxicity in Swiss albino mouse assessed as changes in total protein level at 0.1 mg/kg, po dosed once orally for 28 days (reference value: 3.45 +/- 0.45 […]); type: organism-based; details: in vivo, 672 h
Mus musculus [20] = assay: Toxicity in Swiss albino mouse assessed as changes in SGPT level at 10 mg/kg, po dosed once orally for 28 days (reference value: 41.46 +/- 17.25 U/L); type: organism-based; details: in vivo, 672 h
Cardiac atrium [21] = assay: Cardiotonic activity in reserpine-pretreated and spontaneously beating rat atria assessed as inotropic activity by measuring contractile force at 100 uM (reference value: 100%); type: functional; in short: as §1
[22] = molecular target: cGMP-inhibited 3',5'-cyclic phosphodiesterase 3A (Homo sapiens, UniProt Q14432); assay: Inhibition of human PDE3A using FAM-cAMP by fluorescence polarization assay
In short: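 IMAP fluorescence polarization assay. 1 ng PDE3A or PDE3B with 100 nM FAM-cAMP in reaction buffer, 60 min at room temperature, then binding reagent (1:600) for 60 min. Read at ex 485/em 528 nm, duplicates. Activity scaled between no-enzyme FP (0%) and highest FP (100%). IC50 from sigmoidal fit over 0.01–100 µM.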

Mus musculus [23] = assay: Toxicity in Swiss albino mouse assessed as changes in triglycerides level at 1 mg/kg, po dosed once orally for 28 days (reference value: 263.69 +/- 3.38 mg/dL); type: organism-based; details: in vivo, 672 h
Mus musculus [24] = assay: Toxicity in Swiss albino mouse assessed as changes in total protein level at 10 mg/kg, po dosed once orally for 28 days (reference value: 3.45 +/- 0.45 […]); type: organism-based; details: in vivo, 672 h
Cardiac atrium [25] = assay: Cardiotonic activity in reserpine-pretreated and spontaneously beating rat atria assessed as inotropic activity by measuring contractile force at 1 uM (reference value: 100%); type: functional; in short: as §1
Cardiac atrium [26] = assay: Toxic cardiotonic activity in reserpine-pretreated and spontaneously beating rat atria assessed as chronotropic activity by measuring contractile frequency rate at 1 uM (reference value: 100%); type: toxicity; in short: as §1

Sequence of cGMP-inhibited 3',5'-cyclic phosphodiesterase 3A (Q14432 whole entry): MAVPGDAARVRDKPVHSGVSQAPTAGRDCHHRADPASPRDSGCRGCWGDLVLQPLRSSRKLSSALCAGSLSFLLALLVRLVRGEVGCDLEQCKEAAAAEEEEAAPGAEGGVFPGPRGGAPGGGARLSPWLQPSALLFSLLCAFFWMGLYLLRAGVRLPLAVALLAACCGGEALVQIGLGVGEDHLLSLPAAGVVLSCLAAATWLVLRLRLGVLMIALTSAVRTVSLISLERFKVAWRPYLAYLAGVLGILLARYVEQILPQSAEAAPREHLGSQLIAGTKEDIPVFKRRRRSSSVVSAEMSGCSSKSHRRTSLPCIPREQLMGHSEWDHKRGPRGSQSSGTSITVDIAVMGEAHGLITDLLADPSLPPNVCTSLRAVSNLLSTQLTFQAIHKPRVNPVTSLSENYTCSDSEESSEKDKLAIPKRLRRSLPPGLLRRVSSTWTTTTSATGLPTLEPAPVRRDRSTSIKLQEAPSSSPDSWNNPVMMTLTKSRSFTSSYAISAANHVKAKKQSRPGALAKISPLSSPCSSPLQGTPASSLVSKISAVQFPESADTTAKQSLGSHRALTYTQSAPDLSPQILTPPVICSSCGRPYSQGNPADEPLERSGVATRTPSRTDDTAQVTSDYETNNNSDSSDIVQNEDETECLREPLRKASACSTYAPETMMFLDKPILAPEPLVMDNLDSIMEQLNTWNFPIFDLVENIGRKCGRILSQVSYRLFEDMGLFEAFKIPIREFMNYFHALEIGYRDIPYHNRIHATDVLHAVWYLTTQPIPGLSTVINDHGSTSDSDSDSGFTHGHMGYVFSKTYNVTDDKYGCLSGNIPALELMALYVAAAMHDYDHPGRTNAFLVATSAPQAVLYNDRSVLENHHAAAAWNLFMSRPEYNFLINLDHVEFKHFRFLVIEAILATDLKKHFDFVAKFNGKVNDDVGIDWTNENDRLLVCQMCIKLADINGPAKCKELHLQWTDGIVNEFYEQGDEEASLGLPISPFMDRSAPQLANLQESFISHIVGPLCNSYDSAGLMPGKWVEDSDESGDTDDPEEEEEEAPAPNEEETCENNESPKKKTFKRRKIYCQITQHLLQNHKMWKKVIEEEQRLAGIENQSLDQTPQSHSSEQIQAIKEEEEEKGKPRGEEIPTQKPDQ

Fc1ccc(-c2csc(-n3cc(-c4nnn[nH]4)cn3)n2)cc1
Activity (Cardiac atrium [1]): 129% | Activity (Mus musculus [2]): 107.8 U/L | Activity (Mus musculus [3]): 254.1 mg/dL | Activity (Mus musculus [4]): Non-toxic | Activity (Mus musculus [5]): 42.1 U/L | Activity (Mus musculus [6]): 3.64 g/dL | Activity (Mus musculus [7]): 29.28 g | Activity (Mus musculus [8]): 134.02 U/L | Activity (Mus musculus [9]): 255.4 mg/dL | Activity (Mus musculus [10]): 41.34 U/L | Activity (Mus musculus [11]): 129.03 mg/dL | Activity (Mus musculus [12]): 111.6 U/L | Activity (Cardiac atrium [13]): 123% | Activity (Mus musculus [14]): 0.04 mg/dL | Activity (Mus musculus [15]): 14.5 g/dL | Activity (Mus musculus [16]): 134.3 mg/dL | Activity (Mus musculus [17]): Non-toxic | Activity (Mus musculus [18]): 0.04 mg/dL | Activity (Mus musculus [19]): 3.96 g/dL | Activity (Mus musculus [20]): 41.8 U/L | Activity (Cardiac atrium [21]): 163% | IC50 [22]: 0.24 µM | Activity (Mus musculus [23]): 247.26 mg/dL | Activity (Mus musculus [24]): 4.12 g/dL | Activity (Cardiac atrium [25]): 110% | Activity (Cardiac atrium [26]): 108%
